Laboratory results from publication PMC3481556 (Journal of Natural Products, 2012).

Key:
[1] = test system: Bacillus subtilis 3610; experiment: Antibiotic assay; assay type: cell-based; settings: concentrations as high as 50 μg/mL
[2] = test system: liver-stage Plasmodium berghei; experiment: Liver-stage P. berghei assay; assay type: cell-based, Plasmodium berghei ANKA
In short: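 Luciferase-expressing P. berghei ANKA sporozoites came from dissected infected Anopheles stephensi mosquitoes. 4000 sporozoites infected 15 000 HepG2 cells per well with test compound in triplicate, 0 to 50 μg/mL, final DMSO 1%. After 2 days at 37 °C, relative parasite load was read by Bright-Glo luminescence. Standard inhibition dose–response fit gave IC50, mean of two independent experiments.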

[3] = test system: blood stage; experiment: Blood stage assays; assay type: cell-based; settings: Plasmodium berghei, read-out: IC50 in blood stage assays
[4] = test system: HepG2 human hepatoma cells; experiment: Cytotoxic assay, HepG2 cell viability; assay type: cell-based; settings: concentrations as high as 50 μg/mL
In short: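 HepG2 cells kept in DMEM with 10% FBS and 1% antibiotic–antimycotic at 37 °C, 5% CO2. Test compound in DMSO added in triplicate to 15 000 cells per well, 0 to 50 μg/mL, final DMSO 1%. Incubated 2 days at 37 °C, then viability read by CellTiter-Glo luminescence. Standard inhibition dose–response fit gave IC50, averaged from two independent experiments.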

With `COc1cccc2c1C(=O)c1ccc3c(c1C2=O)C(=O)C[C@](C)(O)C3` [Compound 4, 6-deoxy-8-O-methylrabelomycin] the “activity against B. subtilis (in words)” value [1] was “showed antibiotic activity” and the “activity against liver-stage Plasmodium berghei (in words)” value [2] was “showed antibiotic activity”.
With `O=C1C(O)=C([C@H]2CC[C@H](c3ccc(Cl)cc3)CC2)C(=O)c2ccccc21` [Atovaquone] the IC50 [3] was 0.3 nM.
With `COc1cccc2c1C(=O)c1ccc3cc(C)cc(O)c3c1C2=O` [Compound 5, X-14881 E] the “activity against B. subtilis (in words)” value [1] was “showed antibiotic activity”, the “activity against liver-stage Plasmodium berghei (in words)” value [2] was “showed antibiotic activity” and the “cytotoxicity against HepG2 cells (in words)” value [4] was “moderate cytotoxicity”.
